Laboratory results as given in the RNAGym collection of RNA variant scans (doi:10.1101/gad.245936.114).
This sample holds only a part of the variants without activity.

B1: tRNA (parent)
chain: CUCUCGGUAGCCAAGUUGGUUUAAGGCGCAAGACUUUAAUUUAUCACUACGAAAUCUUGAGAUCGGGCGUUCGACUCGCCCCCGGGAGAUUUUUUCCUCGAGCAA

Variants of: B1
Experiment: nonsense suppression (GFP-seq) (ratio to wild type); higher = more function; SUP4oc tRNA, yeast GFP reporter sort-seq
Summary of the method: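 Raffinose/galactose medium with 80 mg/L adenine was used to grow yeast carrying genome-integrated tRNA variants (~3% random-mutation library), RFP, and a galactose-driven GFP ochre reporter. Cells went into GFP/RFP bins, which were Illumina-sequenced, and variants with ≥100 reads and ≥30 cells were scored. Nonsense suppression (GFPSEQ) is the per-bin median GFP/RFP weighted by estimated cell share and expressed relative to the unmutated parent tRNA.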

Variant | nonsense suppression
CUCUCGGUAGCCAAGUUGGUUUAAGGCGCAAGACUUUAAUUUAUCACUACGAAAUCUUGAGAGCGGACGUUCGACUCGCCCCCGGGAGAUUUUUUCCUCGAGCAA | 0.0444
CUCUCGGUAGCCGAGUUGGUUUAAGGCGCGAGACUUUAAUUUAUCACUACGAAAUCUUGAGAUCGGGCGUUCGACUCGCCCCCGGGAGAUUUUUUCCUCGAGCAA | 0.105
CUUUCGGUAGCCAAGUUGGGUUAAGGCGCAAGACUUUAAUUUAUCACUACGAAAUCUUGAGAUCGGGCGUUCGACUCGCCCCCGGGAGAUUUUUUCCUCGAGCAA | 0.194
CUCUCGGUAGCUAAGUUGGUUUAAGGCGCAAGACUUUAAUUUAUCACUACGAAACCUUGAGAUCGGGCGUUCGACUCGCCCCCGGGAGAUUUUUUCCUCGAGCAA | 0.0665
CUCUCGGUAGCCAAGUGGGUUUAAGGCGCUAGACUUUAAUUUAUCACUACGAAAUCUUGAGAUCGGGCGUUCGACUCGCCCCCGGGAGAUUUUUUCCUCGAGCAA | 0.0613
CUCUCGGUAGCCAAGUUGGCUUAAGGCGCAAGACUUUAAUUUAUCACUACGAAAUCCGGACAUCGGGCGUUCGACUCGCCCCCGGGAGAUUUUUUCCUCGAGCAA | ≤ 0.026
CUCUCGGUAGCCAAGUUGGUUUAAGGCGCAAGACUUUAAUUUAUCACUACGAAAUCUUGGGAUCGGGCGUUCGACUCACCCCCGGGAGAUUUUUUCCUCGAGCAA | 0.0542
CUCUCGGUAGCCAAGUUAGUUUAAGGCGCAAGACUUUAAUUUAUCACUACGAAAUCUUGAGAUCGGGCGUUCGACUCGCCCCCGGGGGAUUUUUUCCUCGAGCAA | 0.036
CUCUCGGUAGCCAAGUUGGUUUAAGACGCAAGACUUUAAUUUAUCACUACGAAAUCUUGAGAUCAGGCGUUCGACUCGCCCCCGGAAGAUUUUUUCCUCGAGCAA | ≤ 0.026
CUCUCGGUAGCCAAGUUGGAUUAAGGCGCAAGACUUUAAUUUAUCACUACGAAAUCUUGAGAGCGGGCGUUCGACUCGCCCCCGGGAGAUUUUUUCCUCGAGCAA | 0.106
CUCUCGGAAGCCAAGUUGGUUUAAGGCGCAAGACUUUAAUUUAUCACUACGAAAUCUUGAAAUCGGGCGUUGGACUCGCCGCCGGGAGAUUUUUUCCUCGAGCAA | ≤ 0.026
CUCUCGGUAGGCAAGUCGGUCUAAGGCGCAAGACUUUAAUUUAUCACUACGAAAUCUUGAGACCGGGCGUUCGACUCGCCCCCGGGAGAUUUUUUCCUCGAGCAA | ≤ 0.026
CUCUCGGUAGCCAUGUUGGUUUAAGGCGCAAGACUUUAAUUUAUCACUACGAAAUCUUGAAAUCGGGCGUUCGACUCGCCCCCGGGAGAUUUUUUCCUCGAGCAA | 0.0341
CUCUCGGUAGCCAAGUGGGUGUAAGGCGCAAGACUUUAAUUUAUCACUACGAAAUCUUGAUAUCGGGCGUUCGACUCGCCCCCGGGAGAUUUUUUCCUCGAGCAA | 0.0263
CUCUCGGUAGCCAAGUUGGUUUAAGGCGCAAGACUUUAAUUUAUCACUACGAAAUCUUGAGAUCGGGCGUUCAACUCGCCCCCGGGAGAUUUUUUCCUCGAGCAA | 1.12
CUCUCGGUAGCCGAGUUGGUUUAAGGCGCAAGACUUUAAUUUAUCACUACGAAAUCUUGAGAUCGGGCGUUCGACUCGCCCCCGGGGGAUUUUUUCCUCGAGCAA | 0.14
CUCUCGGUAGCCAAGUUGGUUUACGGCGCAAGACUUUAAUUUAUCACUACGAAAUCUUGAGAUCGGGCGUUCGACUCUCCCCCGGGAGAUUUUUUCCUCGAGCAA | 0.0343
CUCUCGGUAGCCAAGUUGGUUUAAGGCGUAAGACUUUAAUUUAUCACUACGAAAUCUUGUGAUCGGGCGUUCGACUCGCCCCCGGGAGAUUUUUUCCUCGAGCAA | 1.18
CUCUCGGUAGCCAAGUUGGUUAAAGGCGCAAGACUUUAAUUUAUCACUACGAAACCUUGAGAUCGGGCGUUCGACUCGCCCCCGGGAGAUUUUUUCCUCGAGCAA | 0.377
CUCUCGGUAGCCAAGUUGGUUUAAGGGGCAAGACUUUAAUUUAUCACUACGAAAUCUUGAGAUCGGGCGUUCGACUCGCCCCCGGGGGAUUUUUUCCUCGAGCAA | 0.0273
CUCUCGGUAGCCAAGUUGGUGUAAGGCGCAAGACUUUAAUUUAUCACUACGAAAUCUUGAGAUCGGGCGUCCGACUCGCCCCCGGGAGAUUUUUUCCUCGAGCAA | 0.0265
CUCCCGGUAGCCAAGUUGGUUUAAGGCGCAAGACUUUAAUUUAUCACUACGAAAUCUUGAGAUCGGGCGUUCGACUCCCCCCCGGGAGAUUUUUUCCUCGAGCAA | 1.06
CUCUCGGUAGCCAAGUUGGUUAACGGCGCAAGACUUUAAUUUAUCACUACGAAAUCUUGAGAUCGGGUGUUCGACUCGCCCCCGGGAGAUUUUUUCCUCGAGCAA | 0.215
CUCUCGGUAGCCACGUUGGGUUAAGGCGCAAGACUUUAAUUUAUCACUACGAAAUCUUGAGAUCGGGCGUUCGACUCGCCCCCGGGAGAUUUUUUCCUCGAGCAA | ≤ 0.026
CUCUCGGUAGCCAGGUUGUUUUGAGGCGCGAGACUUUAAUUUAUCACUACGAAAUCUUGAGAUCGGGCGUUCGAUUCGCCCUCGGGAGAUUUUUUCCUCGAGCAA | ≤ 0.026
CUCUCGGUAGCCGAGUUGGUUUAAGGCGCAAGACUUUAAUUUAUCACUACGAAAUCUUGAGAUCGGGCGUUCGAAUCGCCCCCGGGAGAUUUUUUCCUCGAGCAA | 0.71
CUCUCGGUAGCCAAGUUGGUUUAAGGCGCAAGACUUUAAUUUAUCACUACGAAACCUUGAGAUCGGGCGUUCAACUCGCCCCCGGGAGAUUUUUUCCUCGAGCAA | 0.0331

Variant | nonsense suppression
CUCUCGGUAGCCAAGUUGGUUUAGGGCGCAUGAUUUUAAUUUAUCACUACGAAAUCUUGAGAUCGGGCGUUCGGCUCGCCCCCGGGAGAUUUUUUCCUCGAGCAA | ≤ 0.026
CUCUCGGUAGCCAAGUUGGUUUACGGCGCUAGACUUUAAUUUAUCACUACGAAAUCUUGAGAUCGGGCGUUCGACUCGCCCCCGGGAGAUUUUUUCCUCGAGCAA | 0.11
CUCUCGGUAGCCAAGUUGGUUUAAGGCGAAAGACUUUAAUUUAUCACUACGAAAUCUUGAGAUCGGGCGUUCGACUCGCCCCCGGGAGAUUUUUUCCUCGAGCAA | 0.113
CUCUCGGUAGCCAAGUUGGUGUAAGGCGCAAGACUUUAAUUUAUCACUACGAAAUCUUGAGAUCGGGCGUUCGACUCGCCCCCGAGAGAUUUUUUCCUCGAGCAA | 1.08
CUCUCGGUAGCCAAGUUGGUUUAAGGCGCAAGACUUUAAUUUAUCACUACGAAAUCUUGAGUUCGGGCGUUCGACUCGCCCCCGGGAGAUUUUUUCCUCGAGCAA | 0.193
CUCUCGGUAGGCAAGUUGGUUUAAGGCGCAAGGCUUUAAUUUAUCACUACGAAAUCUUGAGAUCGGGCGUUCGACUCGCCCCCGGGAGAUUUUUUCCUCGAGCAA | ≤ 0.026
CUCUCGGUAGCCAAGUUGGUUUAAGGCGCAAGACUUUAAUUUAUCACUACGAAAUCUUGAGAUCGGGCGUUCGACUCGCCCCCGGGAUCUUUUUUCCUCGAGCAA | ≤ 0.026
CUCUCGGUAGCCAAGCUGGUGUAAGGCGCAGCACUUUAAUUUAUCACUACGAAAUCUUGAGAUCGGGCAUCCGAAUCGCCCCCGGAAGAUUUUUUCCUCGAGCAA | ≤ 0.026
AUCGCGGUAGCCAAGUUGGUUUAAGGUGCAAGACUUUAAUUUAUCACUACGAAAUCUUGAGAUCGGGCGUUCGACUCGCCCCCGGGAGAUUUUUUCCUCGAGCAA | ≤ 0.026
CUCUCGGUACCCAAUUUGGUUUAAGGCGCAAGUCUUUAAUUUAUCACUACGAAAUCUUGAGAUCGGGCGUUCGACUCGCCCCCGGGAGAUUUUUUCCUCGAGCAA | ≤ 0.026
CUCUCGGUACCCAAGUUGGUUUAAGGCGCAAGACUUUAAUUUAUCACUACGAAAUGUUGAGAUCGGGCGUGCGACUCGCCCCCGGGAGAUUUUUUCCUCGAGCAA | ≤ 0.026
CUCUCGGUAGCCAAGUUGGGUUAAGGCGCAAGACUUUAAUUUAUCACUACGAAAUCUUGACAUCGGGCGUUCGACUCGCCCCCGGGAGAUUUUUUCCUCGAGCAA | 0.615
CUCUCGGUAGCCAAGUUGGUUUAAGGCGGAAGACUUUAAUUUAUCACUACGAAAUCUUGAGAUCGGGCGUUCGACUCGCCCCCGGAAGAUUUUUUCCUCGAGCAA | ≤ 0.026
CUCUCGGUAGCCAAGUUGGUUUACGGCGCAAGACUUUAAUUUAUCACUACGAACUCUUGAGAUCGGGCGUUCGACUCGCCCCCGGGAGAUUUUUUCCUCGAGCAA | 0.198
CUCACGGUAGCCAAGUUGAUUUAAGGCGCAUGACUUUAAUUUAUCACUACGAAAUCUUGAGGUCGGGCGUUCGACUCGCCCCCGGGAGAUUUUUUCCUCGAGCAA | ≤ 0.026
CUCUCGGUAGCCAAGUUGGUUUAAGGCGCAAGACUUUAAUUUAUCACUACGAACUCUUGAGAUCGGGCGUUCGGCUCGCCCCCGGGAGAUUUUUUCCUCGAGCAA | 0.0575
CUCUCGGUAGCCAAGUUGGUUUAAGGCGCAAGACUUUAAUUUAUCACUACGAACUCUUGAGAUCGGGCGUUCGAGUCGCCCCCGGGAGAUUUUUUCCUCGAGCAA | 1.15
GUCUCGGUAGCCUAGUUGGUUUAAUGCGCAAGACUUUAAUUUAUCACUACGAAAUCUUCAGAUCGGGCGUUCGACUCGCCCCCGGGAGAUUUUUUCCUCGAGCAA | ≤ 0.026
CUCUCGGUGGCCAAGUCGGUUCAAGGCGCAAGACUUUAAUUUAUCACUACGAAAUCUUGAGAUCGGGCGUUCGACUCGCCCCCGGGAGAUUUUUUCCUCGAGCAA | 0.133
CUCUCGCUAGCCAAGUUGGUUUAAGGCGCACCACUUUAAUUUAUCACUACGAAAUCUUGAGAUCGGGCGUUCGACUCGCCCCCGGGAGAUUUUUUCCUCGAGCAA | ≤ 0.026
CGCUCGGUAGCCAAGUUGGAUUAAGGCGCAAGACUUUAAUUUAUCACUACGAAAUCUUGAGACCGGGCGUUCGACCCGCCCCCGGGAGAUUUUUUCCUCGAGCAA | ≤ 0.026
CUCUCGGUAGACAAGUUGGUUUAAGGCGCAAGGCUUUAAUUUAUCACUACGAAAUCUUGAGAUCGGGCGUUCGACUAGCCGCCGGGAGAUUUUUUCCUCGAGCAA | ≤ 0.026
CUCUCGGUAGCCAAGUUGGCUUAAGGCGCAAGACUUUAAUUUAUCACUACGAAAUCUUGAGAUCGGGCGUUCGACUCGCCCCCGGGAGAUUUUUUCCUCGAGCAA | 0.848
CUCUCGGUAGCCAAGUUGGUUUCAGGCGCAAGACUUUAAUUUAUCACUACGAAAUCUUGAGAUCGGGCGUUCGACGCGCCCCCGGGAGAUUUUUUCCUCGAGCAA | ≤ 0.026
CUCUCGGUAGCCAAGUUGGUUUAAGGCGCAAGACUUUAAUUUAUCACUACGAAAUCUUGGGAUCGGGCGUUCGACUCGCCCACGGGAGAUUUUUUCCUCGAGCAA | 0.0331
CUCUCGGUAGCCAAGUUGGUUGAAGGCGCAAGACUUUAAUUUAUCACUACGAAAUCUUGAGAUCGGGGGUUCGACUCGCCCCCGGGAGAUUUUUUCCUCGAGCAA | ≤ 0.026
CUCUCGGUAGCCCAGUUGGUUUAAGGCGCAAGACUUUAAUUUAUCACUACGAAAUCUUGUGAUCGGGCGUUCGACUCGCCCCCGGGAGAUUUUUUCCUCGAGCAA | 1.07
